Values after ≈ are worked out from the molar mass of the structure shown. Active and inactive are the calls of the source. No cut-off for these calls is given here.

One assay relates to U-937. Kind of assay: Antiproliferative activity against human U937 cells assessed as cell viability after 96 hrs by CellTiter-Glo luminescence assay. The assay is classed as functional, cell-based. As to conditions: U-937, 96 h. Summed up:
(§1)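 Cells grown in 96-well plates with no compound or continuous exposure to 1.5–50 000 nM for 96 h. Growth was read by CellTiter-Glo luminescence. IC50 is the concentration giving 50% growth inhibition versus untreated cells. Two separate replicate experiments were run.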

A further assay deals with MDA-MB-435. Put plainly: Antiproliferative activity against human MDA-MB-435 cells assessed as cell viability after 96 hrs by CellTiter-Glo luminescence assay. As to conditions: MDA-MB-435, 96 h. The format is functional, cell-based. Summed up: as §1
(In ATP-based viability assays light output follows the ATP content of the culture.)

Assay [1] concerns HeLa. Kind of assay: Induction of microfilament disruption in human HeLa cells at 20 ug/ml after 24 hrs by Hoechst staining-based fluorescence microscopic analysis. The assay is classed as functional, cell-based. In short, it runs like this: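 HeLa cells (1500/well, 384-well) were seeded and incubated overnight at 37 °C, 5% CO2, then samples were pin-transferred. After 24 h cells were fixed in 4% formaldehyde for 20 min, permeabilised with 0.5% Triton X-100 for 10 min and blocked with 2% BSA. Actin was stained with rhodamine-phalloidin and DNA with Hoechst 33342. Images were taken by automated fluorescence microscopy at 10×.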

Assay [2] relates to Trypanosoma brucei brucei. Kind of assay: Antitrypanosomal activity against Trypanosoma brucei brucei clone 427-221a assessed as growth inhibition after 40 hrs by ATP-bioluminescence assay. The format is functional, organism-based. Summed up: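 Bloodstream-form parasites (1×10^4/well) were grown in HMI-9 with 10% FBS, 10% Serum Plus and penicillin/streptomycin at 37 °C, 5% CO2. Samples were tested at 12.5 and 1.25 µg/mL, or serially diluted 25–0.001 µg/mL for IC50, at 0.5% final DMSO. Incubation was 40 h. ATP was read by CellTiter-Glo. Log10 signals were converted to % inhibition against 0.5% DMSO and 50 µM thimerosal controls, and curves were fitted.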

Assay [3] can be described thus: Antiproliferative activity against human H522-T1 cells assessed as cell viability after 96 hrs by CellTiter-Glo luminescence assay. The settings on record: H522-T1, 96 h. The assay is classed as functional, cell-based. Summed up:
as §1

A further assay relates to HT-29. Kind of assay: Antiproliferative activity against human HT-29 cells assessed as cell viability after 96 hrs by CellTiter-Glo luminescence assay. The format is functional, cell-based. The settings on record: HT-29, 96 h. In short, it runs like this:
as §1

The test system of assay [4] is HeLa. Kind of assay: Stabilization of microtubule in human HeLa cells at 20 ug/ml after 24 hrs by Hoechst staining-based fluorescence microscopic analysis. The assay is classed as functional, cell-based.
In assay [5] the test system is RAW264.7. Put plainly: Cytotoxicity against mouse RAW264.7 cells assessed as cell viability […] by MTT assay. The assay is classed as functional. The settings on record: in the assay text read “20 hrs” for “24 hrs”. In short, it runs like this: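 MTT test on extracts at 10 µg/mL and library fractions at 20 µg/mL, dissolved in DMSO. RAW264.7 cells were exposed for 20 h. MTT was then added for 2 h, the medium removed, formazan dissolved in DMSO, and absorbance read at 570 nm.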
In general terms: Formazan colour is commonly taken as a measure of viable cells.

A further assay has as its system PC-3. Kind of assay: Cytotoxicity against human PC3 cells assessed as cell viability at 10 uM after 24 hrs by MTT assay. The assay is classed as functional, cell-based.
Assay [6] concerns RAW264.7. Put plainly: Cytotoxicity against mouse RAW264.7 cells assessed as cell viability at 10 uM after 20 hrs by MTT assay.

The IC50 is the midpoint of a concentration-inhibition curve. Regarding `C=C1C[C@H](C)C[C@@H]2CC=C[C@@H](C/C=C\C(=O)O[C@H]3C[C@@H](O[C@@]3(/C=C/[C@@H]3CC(C)=CCO3)OC)[C@@H](O)[C@@H](O)C1)O2`, the IC50 in the assay with U-937 was above 2.5 µg/mL; in the assay with MDA-MB-435, above 2.5 µg/mL; in assay [2] it was above 10 µg/mL; in assay [3], above 2.5 µg/mL; in the assay with HT-29, above 2.5 µg/mL. For the same molecule, in the assay on HeLa [1], the result was Active.

For `C/C1=C/C(=O)O[C@@H]2C[C@@H](CC[C@H](C)/C=C\C(=O)CCC1)O[C@@](O)([C@@H]1CSC(=O)N1)C2`, the IC50 in the assay with U-937 was above 2.5 µg/mL; in the assay on MDA-MB-435, above 2.5 µg/mL; in assay [2], 3.6 µg/mL (≈ 8.23 µM); in [3] it was above 2.5 µg/mL; with HT-29 it was above 2.5 µg/mL. Also, the outcome in the assay with HeLa [1] and in the assay with HeLa [4] was inactive.

Regarding `C[C@]12CCC[C@](C)(C(=O)O)[C@@H]1CC[C@@]1(C)c3cocc3CC[C@H]21`, the Activity in the assay on RAW264.7 [5] is above 90 µM.

Turning to `COc1cccc2c1C(=O)c1c(O)c3c(c(O)c1C2=O)C[C@@](O)(C(=O)CO)C[C@@H]3O[C@H]1C[C@H](N)[C@H](O)[C@H](C)O1`, the outcome with PC-3 and in the assay with RAW264.7 [6] was Active.

For the molecule `COC(CC1=CC[C@]2(C)[C@@H](C)CCC[C@]2(C)C1=O)OC` [AIGNOPSANE KETAL], the half-inhibitory concentration (IC50) is above 2.5 µg/mL in the assay on U-937; above 2.5 µg/mL in the assay with MDA-MB-435; above 10 µg/mL in assay [2]; above 2.5 µg/mL in [3]; above 2.5 µg/mL in the assay on HT-29. Besides, the outcome with HeLa [1] and in the assay with HeLa [4] was inactive.

Take `C[C@H]1CCC[C@]2(C)C(=O)/C(=C\C(=O)O)CC[C@]12C` [AIGNOPSANOIC ACID A]: the 50% inhibitory concentration (IC50) was above 2.5 µg/mL with U-937; above 2.5 µg/mL in the assay with MDA-MB-435; 6.5 µg/mL (≈ 26 µM) in assay [2]; above 2.5 µg/mL in [3]; above 2.5 µg/mL in the assay with HT-29. Moreover, the outcome in the assay with HeLa [1] and in the assay on HeLa [4] was inactive.

As to `C[C@H]1CCC[C@]2(C)C(=O)[C@H](C(O)C(=O)O)CC[C@]12C` (some centres undefined) [AIGNOPSANOIC ACID B], the IC50 in the assay on U-937 was above 2.5 µg/mL; in the assay with MDA-MB-435, above 2.5 µg/mL; in [2], above 10 µg/mL; in assay [3], above 2.5 µg/mL; with HT-29 it was above 2.5 µg/mL. For the same molecule, the result with HeLa [1] and in the assay with HeLa [4] was inactive.

Turning to `C/C(=C/C(=O)O)CC/C=C/C=C\[C@@H](C)CC[C@@H](O)CCCC(=O)c1csc(=O)[nH]1` [APO LATRUNCULIN T], the IC50 with U-937 was above 2.5 µg/mL; in the assay on MDA-MB-435, above 2.5 µg/mL; in assay [2], 4.8 µg/mL (≈ 11.4 µM); in assay [3], above 2.5 µg/mL; with HT-29, above 2.5 µg/mL. For the same molecule, the result in the assay with HeLa [1] and with HeLa [4] was inactive.

`C=C1C[C@H](C)C[C@@H]2CC=C[C@@H](C/C=C\C(=O)O[C@H]3C[C@@H](O[C@H]3/C=C/[C@@H]3CC(C)=CC(=O)O3)[C@@H](O)[C@@H](O)C1)O2` [FIIJIANOLIDE D]: the IC50 in the assay on U-937 is above 2.5 µg/mL; in the assay with MDA-MB-435, above 2.5 µg/mL; in assay [2], 1.4 µg/mL (≈ 2.65 µM); in assay [3], above 2.5 µg/mL; with HT-29, above 2.5 µg/mL. In the assay with HeLa [1], the outcome was Active. The outcome in the assay with HeLa [4] was inactive.

As to `C=C1C[C@H](C)C[C@@H]2CC=C[C@@H](C/C=C\C(=O)O[C@H]3C[C@@H](O[C@H]3/C=C/[C@@H]3CC(C)=CCO3)[C@@H](O)[C@@H](O)C1)O2` [FIJIANOLIDE A], the IC50 stood at 0.03 µg/mL (≈ 0.0583 µM) in the assay with U-937; 0.02 µg/mL (≈ 0.0389 µM) in the assay with MDA-MB-435; 1.4 µg/mL (≈ 2.72 µM) in assay [2]; 0.02 µg/mL (≈ 0.0389 µM) in assay [3]; 0.04 µg/mL (≈ 0.0777 µM) with HT-29. The result in the assay on HeLa [1] was Active. In addition, the outcome in the assay on HeLa [4] was inactive.

For the molecule `C=C1C[C@H](C)C[C@@H]2CC=C[C@@H](C/C=C\C(=O)O[C@H]([C@@H](O)/C=C/[C@@H]3CC(C)=CCO3)C[C@@H]3O[C@H]3[C@@H](O)C1)O2` [FIJIANOLIDE B], the IC50 was 0.003 µg/mL (≈ 0.00583 µM) in the assay on U-937; 0.002 µg/mL (≈ 0.00389 µM) in the assay with MDA-MB-435; 0.08 µg/mL (≈ 0.155 µM) in assay [2]; 0.002 µg/mL (≈ 0.00389 µM) in assay [3]; 0.003 µg/mL (≈ 0.00583 µM) in the assay with HT-29. Also, the outcome in the assay on HeLa [1] was Active. In addition, the outcome with HeLa [4] was inactive.

For the molecule `C/C1=C/C(=O)O[C@@H]2C[C@@H](CC[C@H](C)/C=C\C=C\CC1)O[C@@](O)([C@@H]1CSC(=O)N1)C2` [LATRUNCULIN A], the IC50 turned out to be 0.07 µg/mL (≈ 0.166 µM) in the assay with U-937; 0.04 µg/mL (≈ 0.0949 µM) with MDA-MB-435; 1.2 µg/mL (≈ 2.85 µM) in assay [2]; 0.06 µg/mL (≈ 0.142 µM) in [3]; 0.08 µg/mL (≈ 0.19 µM) in the assay with HT-29. The outcome in the assay with HeLa [1] was inactive. In addition, the result in the assay with HeLa [4] was Active.

Turning to `C/C1=C/C(=O)O[C@@H]2C[C@@H](CC[C@H](C)/C=C\[C@H](O)[C@@H](O)CC1)O[C@@](O)([C@@H]1CSC(=O)N1)C2` [LATRUNCULOL A], the IC50 with U-937 was 0.31 µg/mL (≈ 0.68 µM); in the assay with MDA-MB-435, above 2.5 µg/mL; in assay [2], 0.09 µg/mL (≈ 0.198 µM); in [3] it was 0.76 µg/mL (≈ 1.67 µM); in the assay on HT-29, 0.65 µg/mL (≈ 1.43 µM). Moreover, the outcome with HeLa [1] was inactive. The result in the assay with HeLa [4] was Active.

For `CO[C@H]1/C=C\[C@@H](C)CC[C@@H]2C[C@H](C[C@](O)([C@@H]3CSC(=O)N3)O2)OC(=O)/C=C(/C)CC[C@@H]1O` [LATRUNCULOL B], the IC50 is above 2.5 µg/mL in the assay with U-937; above 2.5 µg/mL in the assay with MDA-MB-435; 2 µg/mL (≈ 4.26 µM) in [2]; above 2.5 µg/mL in assay [3]; above 2.5 µg/mL in the assay on HT-29. For the same molecule, in the assay on HeLa [1], the result was inactive. The outcome in the assay with HeLa [4] was Active.

For `C/C1=C/C(=O)O[C@@H]2C[C@@H](CC[C@H](C)/C=C\CC(=O)CC1)O[C@@](O)([C@@H]1CSC(=O)N1)C2` [LATRUNCULONE B], the IC50 is 1.18 µg/mL (≈ 2.7 µM) in the assay with U-937; above 2.5 µg/mL in the assay on MDA-MB-435; 1 µg/mL (≈ 2.29 µM) in assay [2]; 0.8 µg/mL (≈ 1.83 µM) in assay [3]; 0.8 µg/mL (≈ 1.83 µM) with HT-29. Further, in the assay with HeLa [1], the outcome was inactive. For the same molecule, in the assay with HeLa [4], the outcome was Active.

As for `COC(=O)/C=C1/CC[C@]2(C)[C@@H](C)CCC[C@]2(C)C1=O` [METHYL AIGNOPSANOATE], the concentration for half-maximal inhibition (IC50) is above 2.5 µg/mL in the assay with U-937; above 2.5 µg/mL with MDA-MB-435; above 10 µg/mL in assay [2]; above 2.5 µg/mL in [3]; above 2.5 µg/mL in the assay with HT-29. Besides, the outcome with HeLa [1] and in the assay on HeLa [4] was inactive.

Turning to `C=CC/C=C\Cc1csc(C(C)(C)[C@H](O)C/C=C\C(=C)CCNC(=O)OC)n1` [MYCOTHIAZOLE], the IC50 was found to be 0.01 µg/mL (≈ 0.0247 µM) in the assay on U-937; 1 µg/mL (≈ 2.47 µM) in the assay with MDA-MB-435; 6.7 µg/mL (≈ 16.6 µM) in assay [2]; 1 µg/mL (≈ 2.47 µM) in [3]; 0.7 µg/mL (≈ 1.73 µM) with HT-29. For the same molecule, the result in the assay on HeLa [1] and in the assay on HeLa [4] was inactive.

`CCCCCCC(C)CCCCCCCCCOC[C@H](O)COC1[C@@H](O)[C@H](O)[C@@H](O)[C@@H]1O` (some centres undefined) [SACROTRIDE A]: the IC50 was above 2.5 µg/mL with U-937; above 2.5 µg/mL in the assay with MDA-MB-435; above 10 µg/mL in assay [2]; above 2.5 µg/mL in assay [3]; above 2.5 µg/mL with HT-29. In addition, the result with HeLa [1] and with HeLa [4] was inactive.

The values above are taken from ChEMBL document CHEMBL1932932, “Natural product libraries to accelerate the high-throughput discovery of therapeutic leads” (J Nat Prod, 2011).
